# Data published in ChEMBL document CHEMBL1135823, “Discovery and SAR of a novel selective and orally bioavailable nonpeptide classical competitive inhibitor class of protein-tyrosine phosphatase 1B” (J Med Chem, 2002).
# “And” between values parts separate entries of the source, which are not always exact repeats. Identical values can stand only once.
# Key:
# [1] = Oral bioavailability; type: ADME, organism-based; conditions: eutheria, in vivo, read-out: f (po)
# [2] = molecular target: Receptor-type tyrosine-protein phosphatase alpha (Homo sapiens, UniProt P18433); assay: Inhibitory effect against human Protein-tyrosine phosphatase alpha (PTPalpha) using p-nitrophenyl phosphate substrate at a pH 7.0
# Procedure, shortened: (§1)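 Ki from pNPP hydrolysis assays at pH 7 with recombinant PTPs (CD45, LAR, PTPα).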
# [3] = Pharmacokinetic Parameter Vss was reported for Protein Tyrosine Phosphatase 1B; type: ADME, organism-based; conditions: in vivo; read-out: Vss
# [4] = molecular target: Receptor-type tyrosine-protein phosphatase F (Homo sapiens, UniProt P10586); assay: Inhibitory effect against human Protein-tyrosine phosphatase Lar using p-nitrophenyl phosphate substrate at a pH 7.0; procedure, shortened: as §1
# [5] = molecular target: T1, Tyrosine-protein phosphatase non-receptor type 1 (Homo sapiens, UniProt P18031); assay: Inhibition of human recombinant Protein-tyrosine phosphatase 1B.
# T1 sequence (P18031 whole entry): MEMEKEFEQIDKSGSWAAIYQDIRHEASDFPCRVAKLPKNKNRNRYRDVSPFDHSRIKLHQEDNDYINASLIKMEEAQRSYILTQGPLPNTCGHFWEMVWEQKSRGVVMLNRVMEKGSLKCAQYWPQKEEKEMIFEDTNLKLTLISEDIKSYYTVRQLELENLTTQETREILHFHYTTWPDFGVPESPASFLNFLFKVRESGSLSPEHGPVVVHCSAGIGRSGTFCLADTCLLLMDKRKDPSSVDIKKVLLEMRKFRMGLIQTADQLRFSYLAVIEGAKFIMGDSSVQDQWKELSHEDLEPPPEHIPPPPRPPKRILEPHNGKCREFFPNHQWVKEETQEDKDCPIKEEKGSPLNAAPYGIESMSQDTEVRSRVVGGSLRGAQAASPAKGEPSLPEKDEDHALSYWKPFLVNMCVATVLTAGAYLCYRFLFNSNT
# Procedure, shortened: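 Enzyme is a soluble recombinant human PTP1B (residues 1–321). Ki is measured at pH 5.5 with p-nitrophenyl phosphate (pNPP) as substrate.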
# [6] = molecular target: T1, Tyrosine-protein phosphatase non-receptor type 1; assay: Inhibitory effect against recombinant human protein-tyrosine phosphatase 1B (PTP1B), using p-nitrophenyl phosphate substrate at pH 5.5.
# [7] = molecular target: T2, Receptor-type tyrosine-protein phosphatase C (Homo sapiens, UniProt P08575); assay: Inhibitory effect against human CD45 tyrosine phosphatase using p-nitrophenyl phosphate substrate at a pH 7.0; procedure, shortened: as §1
# T2 sequence (P08575 whole entry): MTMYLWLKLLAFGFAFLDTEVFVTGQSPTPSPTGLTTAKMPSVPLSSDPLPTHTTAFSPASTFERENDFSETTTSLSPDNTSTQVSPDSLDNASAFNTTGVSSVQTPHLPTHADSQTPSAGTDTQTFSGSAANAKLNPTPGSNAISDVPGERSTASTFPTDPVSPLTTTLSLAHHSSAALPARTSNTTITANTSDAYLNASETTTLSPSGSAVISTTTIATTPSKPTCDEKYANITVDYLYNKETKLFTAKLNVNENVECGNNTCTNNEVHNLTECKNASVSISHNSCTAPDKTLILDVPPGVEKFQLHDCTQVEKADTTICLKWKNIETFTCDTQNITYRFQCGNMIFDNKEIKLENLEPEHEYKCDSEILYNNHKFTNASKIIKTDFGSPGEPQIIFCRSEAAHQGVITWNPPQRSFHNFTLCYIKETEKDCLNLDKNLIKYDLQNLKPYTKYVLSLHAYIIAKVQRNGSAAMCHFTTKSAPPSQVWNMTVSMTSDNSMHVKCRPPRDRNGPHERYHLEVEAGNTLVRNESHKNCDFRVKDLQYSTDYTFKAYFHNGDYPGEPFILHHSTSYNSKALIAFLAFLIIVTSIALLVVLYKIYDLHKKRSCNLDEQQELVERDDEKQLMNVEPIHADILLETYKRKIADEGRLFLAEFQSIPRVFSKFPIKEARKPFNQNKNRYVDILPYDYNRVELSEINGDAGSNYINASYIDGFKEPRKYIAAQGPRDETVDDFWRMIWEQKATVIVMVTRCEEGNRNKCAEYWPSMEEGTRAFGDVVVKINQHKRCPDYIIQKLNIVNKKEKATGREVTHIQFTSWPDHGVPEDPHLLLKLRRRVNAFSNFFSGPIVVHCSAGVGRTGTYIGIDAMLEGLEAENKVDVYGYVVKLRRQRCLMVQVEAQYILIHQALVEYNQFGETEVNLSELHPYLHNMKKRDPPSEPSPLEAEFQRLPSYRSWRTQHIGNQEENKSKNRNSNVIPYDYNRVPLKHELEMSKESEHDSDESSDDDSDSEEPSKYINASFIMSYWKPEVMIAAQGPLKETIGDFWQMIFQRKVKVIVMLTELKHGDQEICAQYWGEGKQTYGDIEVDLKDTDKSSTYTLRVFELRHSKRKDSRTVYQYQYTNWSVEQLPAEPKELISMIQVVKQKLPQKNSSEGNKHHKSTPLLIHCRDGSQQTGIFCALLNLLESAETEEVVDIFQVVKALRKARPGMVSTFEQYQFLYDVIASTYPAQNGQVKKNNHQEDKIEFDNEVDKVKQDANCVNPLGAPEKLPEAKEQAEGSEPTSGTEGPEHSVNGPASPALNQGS
# [8] = Pharmacokinetic Parameter clearance was reported for Protein Tyrosine Phosphatase 1B; type: ADME, organism-based; conditions: in vivo
# [9] = Pharmacokinetic Parameter t1/2 was reported for Protein Tyrosine Phosphatase 1B; type: ADME, organism-based; conditions: in vivo
# Receptor-type tyrosine-protein phosphatase alpha, sequence (P18433 whole entry): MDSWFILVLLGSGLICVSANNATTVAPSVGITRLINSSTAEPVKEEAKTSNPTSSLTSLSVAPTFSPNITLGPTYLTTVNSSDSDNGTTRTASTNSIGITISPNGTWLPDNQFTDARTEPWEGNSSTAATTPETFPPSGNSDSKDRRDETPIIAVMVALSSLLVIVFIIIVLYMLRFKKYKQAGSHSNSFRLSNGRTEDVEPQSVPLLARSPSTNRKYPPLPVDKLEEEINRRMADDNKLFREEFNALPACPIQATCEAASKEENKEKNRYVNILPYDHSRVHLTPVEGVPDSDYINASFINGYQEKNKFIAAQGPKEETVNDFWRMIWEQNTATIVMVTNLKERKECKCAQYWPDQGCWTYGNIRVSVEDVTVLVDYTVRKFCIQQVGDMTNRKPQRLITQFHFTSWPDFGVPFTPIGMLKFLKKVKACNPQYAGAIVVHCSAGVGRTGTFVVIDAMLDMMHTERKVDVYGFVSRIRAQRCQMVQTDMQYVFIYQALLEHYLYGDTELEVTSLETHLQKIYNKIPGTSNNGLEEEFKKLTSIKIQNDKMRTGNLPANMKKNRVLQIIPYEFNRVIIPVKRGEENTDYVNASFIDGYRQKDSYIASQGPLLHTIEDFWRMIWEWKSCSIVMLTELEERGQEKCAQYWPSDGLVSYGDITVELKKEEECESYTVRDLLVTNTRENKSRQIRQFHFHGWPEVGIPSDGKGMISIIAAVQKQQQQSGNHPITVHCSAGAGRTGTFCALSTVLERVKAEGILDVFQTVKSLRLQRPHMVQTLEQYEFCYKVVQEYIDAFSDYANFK
# Receptor-type tyrosine-protein phosphatase F, sequence (P10586 whole entry): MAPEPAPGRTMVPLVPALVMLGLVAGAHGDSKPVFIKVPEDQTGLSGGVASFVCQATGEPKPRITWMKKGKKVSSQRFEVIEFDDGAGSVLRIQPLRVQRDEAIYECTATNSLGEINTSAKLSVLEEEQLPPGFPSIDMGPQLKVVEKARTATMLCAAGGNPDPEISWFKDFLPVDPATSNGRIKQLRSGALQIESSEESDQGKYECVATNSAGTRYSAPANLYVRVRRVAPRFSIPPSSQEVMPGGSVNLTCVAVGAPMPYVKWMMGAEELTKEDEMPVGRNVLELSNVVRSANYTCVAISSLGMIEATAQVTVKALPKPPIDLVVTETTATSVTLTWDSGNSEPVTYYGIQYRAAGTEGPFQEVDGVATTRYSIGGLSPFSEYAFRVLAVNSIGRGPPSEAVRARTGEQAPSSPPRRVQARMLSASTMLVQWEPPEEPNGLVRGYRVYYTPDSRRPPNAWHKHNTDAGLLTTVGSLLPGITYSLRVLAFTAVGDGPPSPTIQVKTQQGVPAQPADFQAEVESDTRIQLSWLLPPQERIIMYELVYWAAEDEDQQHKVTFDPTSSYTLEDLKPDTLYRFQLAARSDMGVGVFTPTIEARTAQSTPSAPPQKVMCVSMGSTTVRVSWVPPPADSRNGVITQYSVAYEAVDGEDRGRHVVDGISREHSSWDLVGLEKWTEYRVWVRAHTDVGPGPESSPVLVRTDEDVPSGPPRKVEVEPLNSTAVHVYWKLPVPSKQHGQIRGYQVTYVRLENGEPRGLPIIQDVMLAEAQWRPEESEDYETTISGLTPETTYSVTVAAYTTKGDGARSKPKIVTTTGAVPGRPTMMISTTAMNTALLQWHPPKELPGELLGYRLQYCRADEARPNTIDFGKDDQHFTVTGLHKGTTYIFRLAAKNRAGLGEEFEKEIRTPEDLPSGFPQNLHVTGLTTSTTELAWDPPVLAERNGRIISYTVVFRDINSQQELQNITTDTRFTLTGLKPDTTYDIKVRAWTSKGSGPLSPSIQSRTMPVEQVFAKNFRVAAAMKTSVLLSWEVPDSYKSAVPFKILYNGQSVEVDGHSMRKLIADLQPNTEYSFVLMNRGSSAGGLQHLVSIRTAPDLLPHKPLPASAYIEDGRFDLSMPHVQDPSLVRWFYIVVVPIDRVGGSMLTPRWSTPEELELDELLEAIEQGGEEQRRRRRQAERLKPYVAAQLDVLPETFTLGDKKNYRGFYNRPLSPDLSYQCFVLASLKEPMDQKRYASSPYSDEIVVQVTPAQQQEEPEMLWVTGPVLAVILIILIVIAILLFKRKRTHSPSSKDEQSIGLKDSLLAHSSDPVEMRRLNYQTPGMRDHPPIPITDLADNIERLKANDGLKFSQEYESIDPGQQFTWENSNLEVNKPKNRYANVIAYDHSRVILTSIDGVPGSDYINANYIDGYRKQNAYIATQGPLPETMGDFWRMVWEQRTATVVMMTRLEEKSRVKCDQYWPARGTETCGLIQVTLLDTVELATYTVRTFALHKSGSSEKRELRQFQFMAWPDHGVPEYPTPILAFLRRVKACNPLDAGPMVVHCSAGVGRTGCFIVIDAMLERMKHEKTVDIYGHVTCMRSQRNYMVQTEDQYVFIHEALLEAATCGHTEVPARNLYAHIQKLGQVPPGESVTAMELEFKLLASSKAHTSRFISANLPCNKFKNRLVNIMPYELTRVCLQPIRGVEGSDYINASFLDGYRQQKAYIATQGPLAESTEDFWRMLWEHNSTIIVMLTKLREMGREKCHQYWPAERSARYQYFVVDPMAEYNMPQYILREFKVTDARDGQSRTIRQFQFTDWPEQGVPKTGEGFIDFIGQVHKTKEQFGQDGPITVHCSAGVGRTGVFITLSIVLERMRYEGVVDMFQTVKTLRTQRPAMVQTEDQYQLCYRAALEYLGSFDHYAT
structure (smiles),measurement,setting,value
O=C(O)C(=O)Nc1sc2c(c1C(=O)O)CCN(CCc1ccccc1)C2,bioavailability,[1],13%
same,Ki,[2],2100 µM
same,Vd,[3],0.9 L/kg
same,Ki,[4],2100 µM
same,Ki,[5],3.2 µM and 7.2 µM
same,Ki,[6],0.27 µM
same,Ki,[7],1400 µM
same,clearance,[8],6.4 mL/min/kg
same,half-life,[9],2.82 h
